Tests used:
[1] = folding enthalpy; higher = less favourable; fluorescence melt of hairpins on a sequencing array, two-state fit; conditions: sodium 0.088 M
Method in brief: (§1)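 Cy3 fluorescence of library hairpins on a sequenced MiSeq flow cell, with annealed Cy3 and quencher oligos, was imaged in 50 mM Na-HEPES pH 8.0, 25 mM NaCl in 2.5 °C steps up to 60 °C. Signals were normalised to pre-quench Cy3 and to control variants. Melting temperature and folding enthalpy came from bootstrapped two-state fits, inverse-variance combined over four replicates. Fitted temperatures were raised by 9.35 °C to match UV melts.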

[2] = melting temperature; fluorescence melt of hairpins on a sequencing array, two-state fit, raised by 9.35 °C to match UV melts; conditions: sodium 0.088 M
Method in brief: as §1

Row | Sequence | folding enthalpy [1] | Tm [2]
1 | GCTGGTCGAAAGACTAGC (((.(((....))).))) | -43.2 kcal/mol | 57.6 °C
2 | GCTGGTGGAAACACCGGC ((.((((....)))).)) | -36.1 kcal/mol | 62.6 °C
3 | GCTGGTGGAAACGCTAGC (((.(.(....).).))) | -26.8 kcal/mol | 41.2 °C
4 | GCTGTAGCGAAAGCTAGC (((..(((....)))))) | -14 kcal/mol | 46.4 °C
5 | GCTGTAGGAAACTGCAGC ((((.((....)).)))) | -43.3 kcal/mol | 52.6 °C
6 | GCTGTAGGAAACTGTAGC (((..((....))..))) | -11.7 kcal/mol | 29.2 °C
7 | GCTGTATCGAAAGATAGC (((..(((....)))))) | -18.4 kcal/mol | 33.7 °C
8 | GCTGTCGAAAGACAAAGC ((((((....)))..))) | -23.9 kcal/mol | 48.9 °C
9 | GCTGTCGAAAGACCAAGC ((((((....)))..))) | -19.5 kcal/mol | 38.9 °C
10 | GCTGTCGAAAGACGAAGC ((((((....)))..))) | -18.4 kcal/mol | 44.3 °C
11 | GCTGTCGGAAACGACGGC ((.((((....)))).)) | -34.2 kcal/mol | 64 °C
12 | GCTGTCGGAAACGATGGC ((..(((....)))..)) | -33.5 kcal/mol | 47.8 °C
13 | GCTGTCGGAAACGGCAGC ((((.((....)).)))) | -47.7 kcal/mol | 63 °C
14 | GCTGTGCGAAAGCACTGC ((.((((....)))).)) | -24.1 kcal/mol | 68.1 °C
15 | GCTGTGCGAAAGCCAAGC (((..((....))..))) | -19.2 kcal/mol | 46.2 °C
16 | GCTGTGCGAAAGCCTAGC (((..((....))..))) | -18.2 kcal/mol | 44.3 °C
17 | GCTGTGGGAAACCACGGC ((.((((....)))).)) | -36.2 kcal/mol | 58.8 °C
18 | GCTGTGGGAAACTACGGC ((.((.(....).)).)) | -31.6 kcal/mol | 42.6 °C
19 | GCTGTGTCGAAAGACAGC (((..(((....)))))) | -17.3 kcal/mol | 48.9 °C

Row | Sequence | folding enthalpy [1] | Tm [2]
20 | GCTGTTGGAAACAGCAGC ((((.((....)).)))) | -12.4 kcal/mol | 63 °C
21 | GCTGTTGGAAACGACAGC (((((.(....).))))) | -40.7 kcal/mol | 54.7 °C
22 | GCTTAACCGAAAGGTAGC (((..(((....)))))) | -19 kcal/mol | 42.2 °C
23 | GCTTAAGAAATTAAGC ((((((....)))))) | -26.4 kcal/mol | 43.5 °C
24 | GCTTACGAAAGTAAAAGC ((((((....)))..))) | -27.5 kcal/mol | 41.7 °C
25 | GCTTACGAAAGTAAGC ((((((....)))))) | -31.8 kcal/mol | 68.9 °C
26 | GCTTACGAAAGTAGCAGC ((((((....)))..))) | -18.4 kcal/mol | 38.1 °C
27 | GCTTACGAAAGTAGGAGC ((((((....)))..))) | -25.3 kcal/mol | 35 °C
28 | GCTTACGCGAAAGCGAGC (((..(((....)))))) | -12.7 kcal/mol | 43 °C
29 | GCTTACGGAAACGTAAAC (.(((((....))))).) | -17.9 kcal/mol | 33.3 °C
30 | GCTTACGGAAACGTGAGC (((.(((....))).))) | -43.4 kcal/mol | 52.6 °C
31 | GCTTACTCGAAAGAGAGC (((..(((....)))))) | -14.5 kcal/mol | 30.1 °C
32 | GCTTAGCGAAAGCATAGC (((..((....))..))) | -16.8 kcal/mol | 45.7 °C
33 | GCTTAGCGAAAGCCCAGC (((..((....))..))) | -11.5 kcal/mol | 33.4 °C
34 | GCTTAGCGAAAGCCGAGC (((..((....))..))) | -15.8 kcal/mol | 42 °C
35 | GCTTAGCGAAAGCGTAGC (((..((....))..))) | -28.9 kcal/mol | 61.3 °C
36 | GCTTAGCGAAAGCTACGC ((.((((....)))).)) | -22.4 kcal/mol | 51.9 °C
37 | GCTTAGCGAAAGCTAGGC ((.((((....)))).)) | -28.3 kcal/mol | 60.4 °C
